In ChEMBL document CHEMBL2406979, “Antitumor activity of 2-hydroxycinnamaldehyde for human colon cancer cells through suppression of β-catenin signaling” (J Nat Prod, 2013):
The source made the active and inactive calls. The rule behind the calls is not given here.

Assays:
[1] = test system: Mus musculus; assay: (§1) In vivo inhibition of Wnt/beta-catenin signaling pathway in human HCT116 cells xenografted in BALB/c-nu mouse assessed as downregulation of CMYC mRNA expression at 10 to 20 mg/kg, ip administered 3 times per week measured after 4 weeks by real-time PCR analysis; format: functional, organism-based; conditions: HCT-116
Method in brief: (§2)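 Frozen tumors from ip-dosed HCT116 xenograft mice were extracted with TRI reagent and reverse-transcribed. SYBR Green real-time PCR run 40 cycles of 95/56/72 °C. Expression by 2^−ΔΔCT normalized to β-actin, relative to vehicle-treated controls; quadruplicate.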

[2] = test system: Mus musculus; assay: as §1, with “cyclin D1” for “CMYC mRNA”, “hematoxylin staining-based inverted phase-contrast microscopic” for “real-time PCR”; format: functional, organism-based; conditions: HCT-116
[3] = test system: HCT-116; assay: Cytotoxicity against human HCT116 cells assessed as growth inhibition after 72 hrs by SRB assay; format: functional, cell-based; conditions: HCT-116, 72 h
Method in brief: (§3)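 HCT116 cells seeded at 6 × 10^3/well and grown 24 h. Day-zero plates fixed; others exposed 24, 48 or 72 h. Fixed with 10% TCA, stained with 0.4% SRB in 1% acetic acid, dye taken up in 10 mM Tris pH 10.0, read at 515 nm. Proliferation % = (compound − day zero)/(control − day zero) × 100. IC50 by nonlinear regression; four determinations.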

[4] = test system: Mus musculus; assay: as §1, with “Ki-67” for “CMYC mRNA”, “hematoxylin staining-based inverted phase-contrast microscopic” for “real-time PCR”; format: functional, organism-based; conditions: HCT-116
Method in brief: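 Immunohistochemistry on xenograft tumor sections from ip-dosed mice. Ki-67 detected with anti-Ki67 antibody and an LSAB+ HRP system. Sections counterstained with hematoxylin and photographed under an inverted phase-contrast microscope at 200×.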

[5] = test system: Mus musculus; assay: In vivo inhibition of Wnt/beta-catenin signaling pathway in human HCT116 cells xenografted in BALB/c-nu mouse assessed as downregulation of PLAU mRNA expression at 10 to 20 mg/kg, ip administered 3 times per week measured after 4 weeks by real-time PCR analysis; format: functional, organism-based; conditions: HCT-116; method in brief: as §2
[6] = test system: Mus musculus; assay: In vivo inhibition of Wnt/beta-catenin signaling pathway in human HCT116 cells xenografted in BALB/c-nu mouse assessed as downregulation of CMYC protein expression at 10 to 20 mg/kg, ip administered 3 times per week measured after 4 weeks by Western blot analysis; format: functional, organism-based; conditions: HCT-116
Method in brief: (§4)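 Part of each frozen xenograft tumor was thawed on ice and hand-homogenized in Complete Lysis Buffer. Protein was quantified and aliquots stored at −80 °C. Western blot: SDS-PAGE, PVDF transfer, ECL detection, compared with vehicle-treated tumors.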

[7] = test system: HEK293; assay: Inhibition of Wnt/beta-catenin (unknown origin) signaling pathway expressed in HEK293 cells assessed as inhibition of TCF4 transcriptional activity at 5 to 40 uM after 24 hrs by FOPflash reporter gene assay; format: cell-based; conditions: Homo sapiens
Method in brief: (§5)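 HEK293 cells seeded at 1.5 × 10^4/well. After 24 h, lipofected with 0.1 μg TOPflash or FOPflash, 0.005 μg Renilla, 0.02 μg β-catenin and 0.004 μg TCF4 vectors. Treated 24 h after transfection for 24 h. Dual luciferase read-out, firefly normalized to Renilla, relative to vehicle; triplicate.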

[8] = test system: HCT-116; assay: Inhibition of Wnt/beta-catenin signaling pathway in human HCT116 cells assessed as downregulation of MMP7 mRNA expression at 5 to 10 uM after 12 hrs by real-time PCR analysis; format: cell-based
Method in brief: (§6)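 HCT116 cells treated 12 h. Total RNA by TRI reagent, reverse-transcribed, SYBR Green real-time PCR: 40 cycles of 95 °C 20 s, 56 °C 20 s, 72 °C 30 s. Fold change by 2^−ΔΔCT normalized to β-actin, relative to untreated control; quadruplicate.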

[9] = test system: HCT-116; assay: Inhibition of Wnt/beta-catenin codon 45 deletion mutant signaling pathway human HCT116 cells assessed as inhibition of TCF4 transcriptional activity after 24 hrs by TOPflash reporter gene assay; format: cell-based
Method in brief: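 HCT116 cells seeded at 1.5 × 10^4/well and lipofected after 24 h with 0.1 μg TOPflash (or FOPflash) plus 0.005 μg Renilla; no β-catenin/TCF4 added. Treated 24 h for 24 h. Dual luciferase, Renilla-normalized, relative to vehicle; means ± SD, n = 3, four separate determinations.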

[10] = test system: HEK293; assay: Inhibition of Wnt/beta-catenin (unknown origin) signaling pathway expressed in HEK293 cells assessed as inhibition of TCF4 transcriptional activity after 24 hrs by TOPflash reporter gene assay; format: cell-based; conditions: Homo sapiens; method in brief: as §5
[11] = test system: HCT-116; assay: Antitumor activity against human HCT116 cells xenografted in BALB/c-nu mouse assessed as tumor growth inhibition at 20 mg/kg, ip administered 3 times per week for 4 weeks measured every 2 to 3 days during treatment relative to control; format: functional; conditions: HCT-116, ip, route intraperitoneal, read-out: TGI
Method in brief: (§7)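 Female BALB/c-nu mice, 4−6 weeks old, acclimated one week, given 2 × 10^6 HCT116 cells sc in the flank. Dosing began near 100 mm3, about day 8; five mice per group. Dose in 0.5% Tween 80 in normal saline, 200 μL ip; controls got vehicle. Tumor volume by caliper = L × W × H/2. Study ended when control tumors averaged ~1300 mm3.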

[12] = test system: HCT-116; assay: Inhibition of Wnt/beta-catenin signaling pathway in human HCT116 cells assessed as downregulation of NKD1 mRNA expression at 5 to 10 uM after 12 hrs by real-time PCR analysis; format: cell-based; method in brief: as §6
[13] = test system: Mus musculus; assay: In vivo inhibition of Wnt/beta-catenin signaling pathway in human HCT116 cells xenografted in BALB/c-nu mouse assessed as downregulation of NKD1 mRNA expression at 10 to 20 mg/kg, ip administered 3 times per week measured after 4 weeks by real-time PCR analysis; format: functional, organism-based; conditions: HCT-116; method in brief: as §2
[14] = test system: HCT-116; assay: Inhibition of Wnt/beta-catenin signaling pathway in human HCT116 cells assessed as downregulation of AXIN2 mRNA expression at 5 to 10 uM after 12 hrs by real-time PCR analysis; format: cell-based; method in brief: as §6
[15] = test system: HCT-116; assay: Inhibition of Wnt/beta-catenin signaling pathway in human HCT116 cells assessed as downregulation of CCND1 protein expression at 5 to 10 uM after 24 to 48 hrs by Western blot analysis; format: cell-based
Method in brief: (§8)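 HCT116 cells treated 24 or 48 h. Lysed in RIPA buffer; equal protein run on 8−13% SDS-PAGE, blotted to PVDF, probed for β-catenin, c-myc and cyclin D1, detected by ECL. β-Actin served as internal standard; four determinations.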

[16] = test system: HCT-116; assay: Inhibition of Wnt/beta-catenin signaling pathway in human HCT116 cells assessed as downregulation of CMYC protein expression at 5 to 10 uM after 24 to 48 hrs by Western blot analysis; format: cell-based; method in brief: as §8
[17] = test system: Mus musculus; assay: In vivo inhibition of Wnt/beta-catenin signaling pathway in human HCT116 cells xenografted in BALB/c-nu mouse assessed as downregulation of survivin protein expression at 10 to 20 mg/kg, ip administered 3 times per week measured after 4 weeks by Western blot analysis; format: functional, organism-based; conditions: HCT-116; method in brief: as §4
[18] = test system: Mus musculus; assay: Toxicity in BALB/c-nu mouse xenografted with human HCT116 cells assessed as change in body weight at 10 to 20 mg/kg, ip administered 3 times per week measured for 4 weeks; format: organism-based, HCT-116; parameters: dose 10-20 mg/kg, route intraperitoneal; conditions: in vivo, 672 h
Method in brief: (§9)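 Same HCT116 flank xenograft in female BALB/c-nu mice, five per group, dosed ip in 0.5% Tween 80/saline with vehicle controls. Toxicity was judged from lethality and body weight loss, with body weights tracked through the study.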

[19] = test system: HCT-116; assay: Cytotoxicity against human HCT116 cells assessed as growth inhibition at 5 to 20 uM by SRB assay; format: functional, cell-based; conditions: TDE = time-dependent effect; method in brief: as §3
[20] = test system: HCT-116; assay: Cytotoxicity against human HCT116 cells assessed as growth inhibition after 24 to 72 hrs by SRB assay; format: functional, cell-based; method in brief: as §3
[21] = test system: HCT-116; assay: Inhibition of Beta-catenin/TCF complex binding to DNA in human HCT116 cells at 5 to 10 uM after 30 mins by electrophoretic mobility shift assay; format: cell-based
Method in brief: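 HCT116 cells (1 × 10^6) treated 30 min. Nuclear extract made by NP-40 hypotonic lysis, then 420 mM NaCl hypertonic extraction; protein by Bradford. Binding: 8 μg nuclear protein with 1.5 pmol biotin-labeled TCF binding probe, 15 °C for 30 min, read by EMSA against vehicle-treated cells.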

[22] = test system: HCT-116; assay: Inhibition of Wnt/beta-catenin signaling pathway in human HCT116 cells assessed as downregulation of CMYC mRNA expression at 5 to 10 uM after 12 hrs by real-time PCR analysis; format: cell-based; method in brief: as §6
[23] = test system: HCT-116; assay: Inhibition of Wnt/beta-catenin signaling pathway in human HCT116 cells assessed as downregulation of total beta-catenin protein expression at 5 to 10 uM after 24 to 48 hrs by Western blot analysis; format: cell-based; method in brief: as §8
[24] = test system: Mus musculus; assay: In vivo inhibition of Wnt/beta-catenin signaling pathway in human HCT116 cells xenografted in BALB/c-nu mouse assessed as downregulation of CCND1 protein expression at 10 to 20 mg/kg, ip administered 3 times per week measured after 4 weeks by Western blot analysis; format: functional, organism-based; conditions: HCT-116; method in brief: as §4
[25] = test system: Mus musculus; assay: Toxicity in BALB/c-nu mouse xenografted with human HCT116 cells assessed as overt toxicity at 10 to 20 mg/kg, ip administered 3 times per week measured for 4 weeks; format: organism-based, HCT-116; parameters: dose 10-20 mg/kg, route intraperitoneal; conditions: in vivo, 672 h; method in brief: as §9
[26] = test system: HCT-116; assay: Cytotoxicity against human HCT116 cells assessed as growth inhibition after 48 hrs by SRB assay; format: functional, cell-based; conditions: HCT-116, 48 h; method in brief: as §3
[27] = test system: Mus musculus; assay: In vivo inhibition of Wnt/beta-catenin signaling pathway in human HCT116 cells xenografted in BALB/c-nu mouse assessed as downregulation of MMP7 mRNA expression at 10 to 20 mg/kg, ip administered 3 times per week measured after 4 weeks by real-time PCR analysis; format: functional, organism-based; conditions: HCT-116; method in brief: as §2
[28] = test system: HCT-116; assay: Cytotoxicity against human HCT116 cells assessed as growth inhibition after 24 hrs by SRB assay; format: functional, cell-based; conditions: HCT-116, 24 h; method in brief: as §3
[29] = test system: HCT-116; assay: Inhibition of Wnt/beta-catenin signaling pathway in human HCT116 cells assessed as downregulation of PLAU mRNA expression at 5 to 10 uM after 12 hrs by real-time PCR analysis; format: cell-based; method in brief: as §6
[30] = test system: HCT-116; assay: Inhibition of Wnt/beta-catenin signaling pathway in human HCT116 cells assessed as downregulation of DKK1 mRNA expression at 5 to 10 uM after 12 hrs by real-time PCR analysis; format: cell-based; method in brief: as §6
[31] = test system: Mus musculus; assay: as §1, with “beta-catenin” for “CMYC mRNA”, “hematoxylin staining-based inverted phase-contrast microscopic” for “real-time PCR”; format: functional, organism-based; conditions: HCT-116
[32] = test system: HCT-116; assay: Antitumor activity against human HCT116 cells xenografted in BALB/c-nu mouse assessed as tumor growth inhibition at 10 mg/kg, ip administered 3 times per week for 4 weeks measured every 2 to 3 days during treatment relative to control; format: functional; conditions: HCT-116, ip, route intraperitoneal, read-out: TGI; method in brief: as §7
[33] = test system: HCT-116; assay: Inhibition of Wnt/beta-catenin signaling pathway in human HCT116 cells assessed as downregulation of CCND1 mRNA expression at 5 to 10 uM after 12 hrs by real-time PCR analysis; format: cell-based; method in brief: as §6
[34] = test system: Mus musculus; assay: In vivo inhibition of Wnt/beta-catenin signaling pathway in human HCT116 cells xenografted in BALB/c-nu mouse assessed as downregulation of CCND1 mRNA expression at 10 to 20 mg/kg, ip administered 3 times per week measured after 4 weeks by real-time PCR analysis; format: functional, organism-based; conditions: HCT-116; method in brief: as §2

O=C/C=C/c1ccccc1O [2-HYDROXYCINNAMALDEHYDE]
inhibition [1]: Active | inhibition [2]: Active | IC50 [3]: 6.17 µM | inhibition [4]: Active | inhibition [5]: Active | inhibition [6]: Active | inhibition [7]: inactive | inhibition [8]: Active | inhibition [9]: Dose-dependent effect | inhibition [10]: Dose-dependent effect | inhibition in vivo at 20 mg/kg [11]: 69% | inhibition [12]: Active | inhibition [13]: Active | inhibition [14]: Active | inhibition [15]: Active | inhibition [16]: Active | inhibition [17]: Active | Activity [18]: Non-toxic | Activity [19]: tde | Activity [20]: Dose-dependent effect | inhibition [21]: Active | inhibition [22]: Active | inhibition [23]: Active | inhibition [24]: Active | Activity [25]: Non-toxic | IC50 [26]: 6.62 µM | inhibition [27]: Active | IC50 [28]: 8.14 µM | inhibition [29]: Active | inhibition [30]: Active | inhibition [31]: Active | inhibition in vivo at 10 mg/kg [32]: 52% | inhibition [33]: Active | inhibition [34]: Active
